Variants at the floor of the assay were thinned out.
B1: tRNA (parent)
chain: GUUCCGUUGGCGUAAUGGUAACGCGUCUCCCUCCUAAGGAGAAGACUGCGGGUUCGAGUCCCGUACGGAACG

Variants of: B1
Assay: yeast fitness relative to wild type (ratio to wild type); higher = fitter; tRNA-Arg(CCU), competitive growth, 37 C, YPD
In short: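 Start and end populations of a pooled competition were compared by 100-nucleotide paired-end sequencing of gene amplicons. The Saccharomyces cerevisiae strains carried tRNA-Arg(CCU) gene variants at the native genomic locus, synthesised with a 3% per-site mutation rate at 69 sites, and competed in YPD at 37°C for 24 hours in six parallel replicates. Darwinian fitness relative to wild type was based on the change in genotype frequencies. Genotypes required ≥ 100 starting reads, and estimates < 0.5 were set to 0.5.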

Variant | yeast fitness
GUUCCGUUGGCGUAAUGGUAACGCGUCUCCCUCCUAAGGCGAAGACUGCGGGUUCGAGUACCGUACGGAACG | 0.654
GUUCCGUUGGCGUAAUGGUAACGCGUCUCCCUCCUAAGGCGUAGACUGGGGGUUCGAGUCCCGUACGGAACG | 0.624
GUUCCGUUGGCGUAAUGGUAACGCGUCUCCCUCCUAAGGCGAAGACUGAGGGUUCGAGUCCCGUACGGAACG | 0.668
GUUCCGUUGGCGUAAUGGUAACGCGUCUCCCUCCUAAGGCGAAGACUGCGGGUUCAAGUCCCGUACGGAACG | 0.883
GUUCCGUUGGCGUAAUGGUAACGCGUCUCCCUCCUAAGGCGAAGACUGCGGGUUCCAGUCCCGUACGGAACG | 0.609
GUUCCGUUGGCGUAAUGGUAACGCGUCUCCCUCCUAAGGCGAAGACUGCGGGUUCGAGUCCCGUAUGGAACG | 0.895
GUUCCGUUGGCGUAAUGGUAACGCGUCUCCCUCCUAAGGCGAAGACUGCGAGUUCGAGUCCCGUACGGAACG | 0.84
GUUCCGUUGGCGUAAUGGUAACGCGUCUCCCUCCUAAGGCGAAGACUGCGGGUUCGCGUCACGUACGGAACG | ≤ 0.5
GUUCCGUUGGCGUAAUGGUAACGCGUCUCCCUCCUAAGGCGAAGACUGCGGGUUCGAGUCCGGUACGGAACG | 0.66
GUUCCGUUGGCGUAAUGGUAACGCGUCUCCCUCCUAAGGCGAAGACUGCGGGUUCGAGUCCAGUACGGAACG | 0.651
GUUCCGUUGGCGUAAUGGUAACGCGUCUCCCUCCUAAGCAGAAGACUGCGGGUUCCGGUCCCGUACGGAACG | ≤ 0.5
GUUCCGUUGGCGUAAUGGUAACGCGUCUCCCUCCUAAGUAGAAGGCUGCCGGUACGAGUCCCGUACAGAACG | 0.673
GUUCCGUUGGCGUAAUGGUAACGCGUCUCCCUCCUAAGGGGAAGACUGCGGGUUCGAGUCCCGUCCGGAACG | 0.858
GUUCCGUUGGCGUAAUGGUAACGCGUCUCCCUCCUAAGGGGAAGACUGCGGGUUCGAGUCCCGUUCGGAACG | 0.813
GUUCCGUUGGCGUAAUGGUAACGCGUCUCCCUCCUAAGGGGAAGACUGCGGGUUCGAGUCCCGUGCGGAACG | 0.984
GUUCCGUUGGCGUAAUGGUAACGCGUCUCCCUCCUAAGGCGAAGAUUGCGGGUUGGAGUCCCGUACGGAUCG | 0.503
GUUCCGUUGGCGUAAUGGUAACGCGUCUCCCUCCUAAGGCGAAGACUGCGGGUUCGAGGGCCGUACGGAACG | ≤ 0.5
GUUCCGUUGGCGUAAUGGUAACGCGUCUCCCUCCUAAGGGGAAGACUGCGGGUUCGUGUCCCGUACGGAACG | 0.624
GUUCCGUUGGCGUAAUGGUAACGCGUCUCCCUCCUAAGGCGAAGACUGCGGGUUCGGGUCCCGUACAGAACG | 0.554

Variant | yeast fitness
GUUCCGUUGGCGUAAUGGUAACGCGUCUCCCUCCUAAGGCGUAGACUGCGGGCUCGAGUCGCGUACGGAACG | ≤ 0.5
GUUCCGUUGGCGUAAUGGUAACGCGUCUCCCUCCUAAGGGGGGGACUGCGGGUUCGAGCCCCGUACGGAACG | ≤ 0.5
GUUCCGUUGGCGUAAUGGUAACGCGUCUCCCUCCUAAGCAGAAGACUGCGGGUGCGAGUCCCGUACGGAACG | 0.547
GUUCCGUUGGCGUAAUGGUAACGCGUCUCCCUCCUAAGGCGCAGACUGGGGGUUCGAGUCCCGUACGGAACG | ≤ 0.5
GUUCCGUUGGCGUAAUGGUAACGCGUCUCCCUCCUAAGGCGAAGACUGGGGGUUCGAGUCCCGUGCGGAACG | 0.584
GUUCCGUUGGCGUAAUGGUAACGCGUCUCCCUCCUAAGGCGAAGACUGCGGGUUGGAGUCCCGUACGGUACG | ≤ 0.5
GUUCCGUUGGCGUAAUGGUAACGCGUCUCCCUCCUAAGGCAAAGACAGCGGGUUCGAGUCCCGUACCGAACG | 0.637
GUUCCGUUGGCGUAAUGGUAACGCGUCUCCCUCCUAAGUCGAAGACUGCGGGUUCGAGUCCCGUAAGGUACG | 0.642
GUUCCGUUGGCGUAAUGGUAACGCGUCUCCCUCCUAAGGCGCAGACUGCGGGUUCGAGUCCCGUACGGAACG | 0.619
GUUCCGUUGGCGUAAUGGUAACGCGUCUCCCUCCUAAGGCGUAGACUGCGGGUUCGAGUCCCGUACGGAACG | 0.782
GUUCCGUUGGCGUAAUGGUAACGCGUCUCCCUCCUAAGGCGCAGACUGCGGGUUCGAGUCCCGUACGCAACG | 0.569
GUUCCGUUGGCGUAAUGGUAACGCGUCUCCCUCCUAAGGCGAGGACUGCGGGUUCGAGUCGCGUAUGGAACG | 0.683
GUUCCGUUGGCGUAAUGGUAACGCGUCUCCCUCCUAAGGGGAUGAGUGGGGGUUCGAGUCCUGUACGGAACG | 0.532
GUUCCGUUGGCGUAAUGGUAACGCGUCUCCCUCCUAAGGCGAAGACUGCGGGUUCGCGUCCCGUACGGAACG | 0.637
GUUCCGUUGGCGUAAUGGUAACGCGUCUCCCUCCUAAGGCGAAGACUGCGGGUUCGUGUCCCGUACGGAACG | 0.789
GUUCCGUUGGCGUAAUGGUAACGCGUCUCCCUCCUAAGGCGACGACUGCGGGUUCGAGUCCCGUACGGAACG | 1.04
GUUCCGUUGGCGUAAUGGUAACGCGUCUCCCUCCUAAGGCGAAGAGUGCGGGUUCGAGUCCCGUACGGAACG | 0.975
GUUCCGUUGGCGUAAUGGUAACGCGUCUCCCUCCUAAGCAGAAGACAGCGGGUUCGCGUCCCGUACGGAACG | ≤ 0.5
GUUCCGUUGGCGUAAUGGUAACGCGUCUCCCUCCUAAGCAGAAGACUGCGGGUUCGACUCCCGUACGGAACG | 0.83

From the RNAGym collection of RNA variant scans (doi:10.1126/science.aae0568)
